From ChEMBL document CHEMBL2086331, “Novel triazolopyridylbenzamides as potent and selective p38α inhibitors” (Bioorg Med Chem Lett, 2012)

Columns and labels:
[1] = test system: Blood; test: Inhibition of LPS-induced TNFalpha production in human whole blood; format: functional, tissue-based
[2] = Stability in rat hepatic microsomes assessed as compound turnover at 5 uM incubated for 30 mins in presence of NADPH; format: ADME; conditions: liver microsomes, read-out: Drug degradation
Method in brief: (§1)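 Rat or human hepatic microsomes (1 mg/mL) with NADPH, test compound 5 µM, 30 min at 37 °C; readout is % turnover of parent.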

[3] = Stability in human hepatic microsomes assessed as compound turnover at 5 uM incubated for 30 mins in presence of NADPH; format: ADME; conditions: liver microsomes, read-out: Drug degradation; method in brief: as §1
[4] = Passive permeability from basolateral to apical side in human Caco2 cells at 12.5 uM; format: ADME, cell-based; conditions: Caco-2, read-out: permeability
Method in brief: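 Caco-2 monolayer, test compound 12.5 µM; passive apparent permeability measured in both AB and BA directions, reported in 10^-6 cm/s.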

[5] = test system: CHO; test: Cytotoxicity against CHO cells at 200 uM; format: cell-based, Cricetulus griseus; conditions: chinese hamster
[6] = Protein binding in rat plasma; format: ADME, cell-free; conditions: read-out: PPB (converted)
[7] = Protein binding in human plasma; format: ADME, cell-free; conditions: read-out: PPB (converted)
[8] = Half life in Wistar rat at 1 mg/kg, iv; format: ADME, organism-based; set-up: dose 1 mg/kg, route intravenous; conditions: in vivo
Method in brief: (§2)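 Wistar rats, single dose either iv 1 mg/kg in 40% PEG + 0.4% HCl 1 N, or oral 10 mg/kg in 0.5% methylcellulose + 0.1% Tween 80; plasma PK parameters reported as mean values (n = 2).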

[9] = AUC in Wistar rat at 1 mg/kg, iv; format: ADME, organism-based; set-up: dose 1 mg/kg, route intravenous; conditions: plasma; method in brief: as §2
[10] = Clearance in Wistar rat at 1 mg/kg, iv; format: ADME, organism-based; set-up: dose 1 mg/kg, route intravenous; conditions: in vivo; method in brief: as §2
[11] = Volume of distribution at steady state in Wistar rat at 1 mg/kg, iv; format: ADME, organism-based; set-up: dose 1 mg/kg, route intravenous; conditions: in vivo, read-out: Vdss; method in brief: as §2
[12] = Cmax in Wistar rat at 10 mg/kg, po; format: ADME, organism-based; set-up: dose 10 mg/kg, route oral; conditions: in vivo; method in brief: as §2
[13] = AUC in Wistar rat at 10 mg/kg, po; format: ADME, organism-based; set-up: dose 10 mg/kg, route oral; conditions: plasma; method in brief: as §2
[14] = Oral bioavailability in Wistar rat at 10 mg/kg; format: ADME, organism-based; conditions: in vivo; method in brief: as §2
[15] = AUC in beagle dog at 1 mg/kg, iv; format: ADME, organism-based, Canis lupus familiaris; set-up: dose 1 mg/kg, route intravenous; conditions: plasma
Method in brief: (§3)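 Beagle dogs dosed 1 mg/kg iv or 1 mg/kg po; pharmacokinetic parameters reported as mean values of n = 2 animals.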

[16] = Clearance in beagle dog at 1 mg/kg, iv; format: ADME, organism-based, Canis lupus familiaris; set-up: dose 1 mg/kg, route intravenous; conditions: in vivo; method in brief: as §3
[17] = Volume of distribution at steady state in beagle dog at 1 mg/kg, iv; format: ADME, organism-based, Canis lupus familiaris; set-up: dose 1 mg/kg, route intravenous; conditions: in vivo, read-out: Vdss; method in brief: as §3
[18] = Cmax in beagle dog at 1 mg/kg, po; format: ADME, organism-based, Canis lupus familiaris; set-up: dose 1 mg/kg, route oral; conditions: in vivo; method in brief: as §3
[19] = AUC in beagle dog at 1 mg/kg, po; format: ADME, organism-based, Canis lupus familiaris; set-up: dose 1 mg/kg, route oral; conditions: plasma; method in brief: as §3
[20] = Oral bioavailability in beagle dog at 1 mg/kg; format: ADME, organism-based, Canis lupus familiaris; conditions: in vivo; method in brief: as §3
[21] = Half life in beagle dog at 1 mg/kg, iv; format: ADME, organism-based, Canis lupus familiaris; set-up: dose 1 mg/kg, route intravenous; conditions: in vivo; method in brief: as §3
[22] = test system: CHO; test: Toxicity against CHO cells; format: cell-based, Cricetulus griseus; conditions: chinese hamster
[23] = molecular target: T1, Cytochrome P450 1A2 (Homo sapiens, UniProt P05177); test: Inhibition of CYP1A2 at < 25 uM; format: ADME
T1 sequence (P05177 whole entry): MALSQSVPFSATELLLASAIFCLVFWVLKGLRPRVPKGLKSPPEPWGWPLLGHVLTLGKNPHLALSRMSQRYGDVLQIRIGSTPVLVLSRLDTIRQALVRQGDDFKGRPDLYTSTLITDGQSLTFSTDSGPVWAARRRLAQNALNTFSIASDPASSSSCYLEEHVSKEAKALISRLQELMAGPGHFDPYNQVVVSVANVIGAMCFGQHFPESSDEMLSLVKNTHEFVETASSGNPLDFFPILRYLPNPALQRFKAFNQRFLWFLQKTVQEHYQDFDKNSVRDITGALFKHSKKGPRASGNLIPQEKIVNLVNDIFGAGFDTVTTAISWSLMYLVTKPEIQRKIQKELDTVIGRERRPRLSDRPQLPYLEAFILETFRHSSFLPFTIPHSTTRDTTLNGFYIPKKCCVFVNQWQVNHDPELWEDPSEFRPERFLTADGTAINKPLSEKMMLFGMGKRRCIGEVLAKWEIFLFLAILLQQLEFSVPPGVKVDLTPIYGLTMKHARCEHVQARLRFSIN

[24] = molecular target: Cytochrome P450 3A4 (Homo sapiens, UniProt P08684); test: Inhibition of CYP3A4 at < 25 uM; format: ADME
Sequence of Cytochrome P450 3A4 (P08684 whole entry): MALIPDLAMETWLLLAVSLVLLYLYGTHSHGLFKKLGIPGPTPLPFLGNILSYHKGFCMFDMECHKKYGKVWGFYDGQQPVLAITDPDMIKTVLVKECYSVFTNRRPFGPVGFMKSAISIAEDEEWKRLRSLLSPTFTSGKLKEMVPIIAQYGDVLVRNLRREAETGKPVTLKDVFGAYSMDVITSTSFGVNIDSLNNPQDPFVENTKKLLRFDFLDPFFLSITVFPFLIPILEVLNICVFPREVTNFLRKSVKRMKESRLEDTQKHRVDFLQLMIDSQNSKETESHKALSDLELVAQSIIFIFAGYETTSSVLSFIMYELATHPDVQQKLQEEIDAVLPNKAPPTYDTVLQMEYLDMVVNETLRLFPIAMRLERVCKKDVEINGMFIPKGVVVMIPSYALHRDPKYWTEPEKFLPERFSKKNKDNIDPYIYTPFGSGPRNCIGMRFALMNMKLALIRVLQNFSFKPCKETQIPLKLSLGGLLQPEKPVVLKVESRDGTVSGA

[25] = molecular target: Cytochrome P450 2C9 (Homo sapiens, UniProt P11712); test: Inhibition of CYP2C9 at < 25 uM; format: ADME
Sequence of Cytochrome P450 2C9 (P11712 whole entry): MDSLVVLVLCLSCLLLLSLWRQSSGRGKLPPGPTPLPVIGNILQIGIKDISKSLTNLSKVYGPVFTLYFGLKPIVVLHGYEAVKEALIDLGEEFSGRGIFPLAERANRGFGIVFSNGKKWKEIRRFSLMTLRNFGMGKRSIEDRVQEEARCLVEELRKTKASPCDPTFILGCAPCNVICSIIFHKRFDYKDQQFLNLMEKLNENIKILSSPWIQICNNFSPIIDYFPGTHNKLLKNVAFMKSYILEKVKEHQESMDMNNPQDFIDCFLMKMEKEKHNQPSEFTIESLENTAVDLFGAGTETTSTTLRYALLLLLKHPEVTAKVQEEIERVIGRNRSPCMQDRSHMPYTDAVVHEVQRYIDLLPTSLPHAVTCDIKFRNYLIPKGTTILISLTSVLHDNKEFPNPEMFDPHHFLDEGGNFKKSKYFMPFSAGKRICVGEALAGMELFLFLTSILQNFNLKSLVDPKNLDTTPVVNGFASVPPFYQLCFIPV

[26] = molecular target: Cytochrome P450 2C19 (Homo sapiens, UniProt P33261); test: Inhibition of CYP2C19 at < 25 uM; format: ADME
Sequence of Cytochrome P450 2C19 (P33261 whole entry): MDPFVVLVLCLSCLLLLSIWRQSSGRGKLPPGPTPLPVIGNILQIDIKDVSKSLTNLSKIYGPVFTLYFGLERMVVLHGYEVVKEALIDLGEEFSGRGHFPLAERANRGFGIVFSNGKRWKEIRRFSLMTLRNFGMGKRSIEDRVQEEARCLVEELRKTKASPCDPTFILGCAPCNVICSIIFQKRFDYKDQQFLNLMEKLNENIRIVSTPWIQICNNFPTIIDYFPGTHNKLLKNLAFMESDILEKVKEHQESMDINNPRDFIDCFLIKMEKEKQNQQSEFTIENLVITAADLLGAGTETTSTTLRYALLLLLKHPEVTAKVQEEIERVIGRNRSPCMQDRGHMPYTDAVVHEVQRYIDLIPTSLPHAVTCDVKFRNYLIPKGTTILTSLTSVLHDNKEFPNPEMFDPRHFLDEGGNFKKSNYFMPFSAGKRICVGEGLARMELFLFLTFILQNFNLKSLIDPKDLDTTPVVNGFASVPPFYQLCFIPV

[27] = molecular target: Cytochrome P450 2D6 (Homo sapiens, UniProt P10635); test: Inhibition of CYP2D6 at < 25 uM; format: ADME
Sequence of Cytochrome P450 2D6 (P10635 whole entry): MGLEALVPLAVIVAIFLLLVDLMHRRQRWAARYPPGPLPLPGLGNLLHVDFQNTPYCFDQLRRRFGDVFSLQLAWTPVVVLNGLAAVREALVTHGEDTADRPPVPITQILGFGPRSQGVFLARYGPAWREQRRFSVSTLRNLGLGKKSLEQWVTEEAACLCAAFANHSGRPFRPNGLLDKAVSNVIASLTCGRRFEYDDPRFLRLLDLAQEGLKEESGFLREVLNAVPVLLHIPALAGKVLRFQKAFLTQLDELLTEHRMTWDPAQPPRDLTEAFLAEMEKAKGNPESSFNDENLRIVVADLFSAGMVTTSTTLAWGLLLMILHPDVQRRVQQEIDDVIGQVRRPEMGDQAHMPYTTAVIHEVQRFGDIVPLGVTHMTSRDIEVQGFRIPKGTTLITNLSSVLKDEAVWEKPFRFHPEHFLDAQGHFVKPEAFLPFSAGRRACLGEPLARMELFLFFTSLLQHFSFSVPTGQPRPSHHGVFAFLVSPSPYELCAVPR

[28] = molecular target: Proto-oncogene tyrosine-protein kinase receptor Ret (Homo sapiens, UniProt P07949); test: Inhibition of RET
Sequence of Proto-oncogene tyrosine-protein kinase receptor Ret (P07949 whole entry): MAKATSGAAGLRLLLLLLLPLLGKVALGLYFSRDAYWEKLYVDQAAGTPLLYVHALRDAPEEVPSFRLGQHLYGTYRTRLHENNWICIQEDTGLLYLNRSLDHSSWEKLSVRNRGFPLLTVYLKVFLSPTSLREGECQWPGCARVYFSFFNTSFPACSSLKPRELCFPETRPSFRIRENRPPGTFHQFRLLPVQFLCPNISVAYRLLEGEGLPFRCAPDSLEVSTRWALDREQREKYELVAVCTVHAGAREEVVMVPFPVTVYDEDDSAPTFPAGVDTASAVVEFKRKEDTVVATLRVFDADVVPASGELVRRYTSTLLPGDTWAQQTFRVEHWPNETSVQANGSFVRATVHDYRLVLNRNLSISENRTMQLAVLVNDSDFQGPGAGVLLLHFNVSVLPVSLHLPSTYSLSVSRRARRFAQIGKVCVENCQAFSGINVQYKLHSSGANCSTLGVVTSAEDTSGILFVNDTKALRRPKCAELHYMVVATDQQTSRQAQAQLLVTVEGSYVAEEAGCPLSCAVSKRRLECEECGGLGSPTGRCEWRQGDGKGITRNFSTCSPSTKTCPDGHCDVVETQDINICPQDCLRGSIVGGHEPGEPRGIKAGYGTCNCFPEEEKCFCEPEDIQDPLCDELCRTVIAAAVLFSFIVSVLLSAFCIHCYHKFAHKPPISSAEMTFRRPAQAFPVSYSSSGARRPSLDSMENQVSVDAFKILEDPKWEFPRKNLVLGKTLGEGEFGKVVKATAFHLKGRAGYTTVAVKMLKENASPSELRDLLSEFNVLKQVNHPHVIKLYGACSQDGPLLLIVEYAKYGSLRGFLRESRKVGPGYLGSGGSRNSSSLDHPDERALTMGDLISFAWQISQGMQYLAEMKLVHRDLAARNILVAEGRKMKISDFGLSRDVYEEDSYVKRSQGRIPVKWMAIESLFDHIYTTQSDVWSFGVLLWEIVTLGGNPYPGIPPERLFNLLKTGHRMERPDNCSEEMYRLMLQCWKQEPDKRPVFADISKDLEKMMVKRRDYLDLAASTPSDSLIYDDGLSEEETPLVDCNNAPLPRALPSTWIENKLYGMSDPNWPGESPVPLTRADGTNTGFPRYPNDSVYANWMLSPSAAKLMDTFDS

[29] = test system: Rattus norvegicus; test: Inhibition of TNFalpha release in rat LPS-induced endotoxemia model dosed orally 1 hr prior to LPS challenge and measured 1.5 hrs post LPS challenge; format: functional; conditions: po
Method in brief: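 Rats given compound orally 1 h before LPS challenge to induce endotoxemia; plasma TNFα quantified 1.5 h after LPS, at peak TNF production.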

[30] = test system: Rattus norvegicus; test: Antiarthritic effect in rat adjuvant-induced arthritis model assessed as inhibition of right paw edema at 3 mg/kg, po dosed daily during last 10 days of test; format: functional; conditions: 240 h
Method in brief: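 Arthritis induced by complete Freund's adjuvant injected into left hind paw; oral compound daily over final 10 days of protocol; right (non-injected) paw volume monitored, result as % inhibition of oedema.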

[31] = in vitro; conditions: human, Caco-2
[32] = molecular target: RAF proto-oncogene serine/threonine-protein kinase (Homo sapiens, UniProt P04049); test: Inhibition of c-Raf
Sequence of RAF proto-oncogene serine/threonine-protein kinase (P04049 whole entry): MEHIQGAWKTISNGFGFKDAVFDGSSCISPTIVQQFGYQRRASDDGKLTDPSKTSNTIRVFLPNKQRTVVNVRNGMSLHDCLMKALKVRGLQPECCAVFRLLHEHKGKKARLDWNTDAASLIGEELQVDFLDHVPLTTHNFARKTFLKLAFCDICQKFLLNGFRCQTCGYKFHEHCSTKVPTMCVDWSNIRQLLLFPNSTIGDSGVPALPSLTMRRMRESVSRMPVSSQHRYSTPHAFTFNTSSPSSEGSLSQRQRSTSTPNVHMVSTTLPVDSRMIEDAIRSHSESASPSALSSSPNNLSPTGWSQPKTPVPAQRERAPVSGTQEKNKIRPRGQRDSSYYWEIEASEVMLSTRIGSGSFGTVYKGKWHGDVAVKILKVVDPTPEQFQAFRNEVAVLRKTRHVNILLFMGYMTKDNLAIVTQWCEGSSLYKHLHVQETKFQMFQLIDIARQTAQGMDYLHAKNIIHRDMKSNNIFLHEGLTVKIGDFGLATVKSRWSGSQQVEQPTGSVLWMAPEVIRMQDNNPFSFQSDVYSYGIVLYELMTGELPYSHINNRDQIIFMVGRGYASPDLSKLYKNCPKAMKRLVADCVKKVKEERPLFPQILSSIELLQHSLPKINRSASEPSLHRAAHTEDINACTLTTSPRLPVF

COC(C)c1nnc2cc(-c3cc(C(=O)NC4CC4)ccc3C)ccn12 (configuration not stated)
IC50 [1]: 1.06 µM

Cc1ccc(C(=O)NC2CC2)cc1-c1ccn2c(C3CCC3)nnc2c1
IC50 [1]: 0.67 µM

Cc1c(F)cc(C(=O)NC2CC2)cc1-c1ccn2c(C(C)(C)NS(C)(=O)=O)nnc2c1
IC50 [1]: 1.11 µM

Cc1c(F)cc(C(=O)NC2CC2)cc1-c1ccn2c(C3CCC3)nnc2c1
IC50 [1]: 0.55 µM

Cc1c(F)cc(C(=O)NC2CC2)cc1-c1c(F)cn2c(C(C)(C)N(C)C)nnc2c1F
IC50 [1]: 0.124 µM

Cc1c(F)cc(C(=O)NC2CC2)cc1-c1c(F)cn2c(C(C)(C)C)nnc2c1F
IC50 [1]: 0.116 µM
metabolised at 0.5 h, 5 µM [2]: < 5%
metabolised at 0.5 h, 5 µM [3]: 6%
Papp B→A at 12.5 µM [4]: 250 nm/s
Activity [5]: 33%
fraction unbound [6]: 0.25
fraction unbound [7]: 0.21
half-life [8]: 3.3 h
AUC [9]: 8.01 µg·h/mL
clearance [10]: 0.138 L/h/kg
Vd [11]: 0.57 L/kg
Cmax [12]: 3.47 µg/mL
AUC [13]: 38.6 µg·h/mL
bioavailability [14]: 50%
AUC [15]: 6.44 µg·h/mL
clearance [16]: 0.162 L/h/kg
Vd [17]: 1.6 L/kg
Cmax [18]: 0.185 µg/mL
AUC [19]: 5.05 µg·h/mL
bioavailability [20]: 79%
half-life [21]: 7.3 h
Activity [22]: Non-toxic
inhibition (INH) [23]: Not Active
inhibition (INH) [24]: Not Active
inhibition (INH) [25]: Not Active
inhibition (INH) [26]: Not Active
inhibition (INH) [27]: Not Active
IC50 [28]: 2 µM
ED50 [29]: 1.36 mg/kg
inhibition in vivo at 3 mg/kg [30]: 67%
Papp A→B at 12.5 µM [31]: 410 nm/s

COC(C)(C)c1nnc2cc(-c3cc(C(=O)NC4CC4)cc(F)c3C)ccn12
IC50 [1]: 0.278 µM

Cc1ccc(C(=O)NC2CC2)cc1-c1ccn2c(C(C)(C)C)nnc2c1
IC50 [1]: 0.03 µM
metabolised at 0.5 h, 5 µM [2]: < 5%
metabolised at 0.5 h, 5 µM [3]: < 5%
Papp B→A at 12.5 µM [4]: 180 nm/s
Activity [5]: 50%
fraction unbound [6]: 0.39
fraction unbound [7]: 0.42
half-life [8]: 3.4 h
AUC [9]: 2.12 µg·h/mL
clearance [10]: 0.468 L/h/kg
Vd [11]: 2 L/kg
Cmax [12]: 2.6 µg/mL
AUC [13]: 19.4 µg·h/mL
bioavailability [14]: 93%
AUC [15]: 1.69 µg·h/mL
clearance [16]: 0.594 L/h/kg
Vd [17]: 1.7 L/kg
Cmax [18]: 0.215 µg/mL
AUC [19]: 1.26 µg·h/mL
bioavailability [20]: 75%
half-life [21]: 2.5 h
Activity [22]: Non-toxic
inhibition (INH) [23]: Not Active
inhibition (INH) [24]: Not Active
inhibition (INH) [25]: Not Active
inhibition (INH) [26]: Not Active
inhibition (INH) [27]: Not Active
IC50 [32]: 3.2 µM
ED50 [29]: 0.26 mg/kg
inhibition in vivo at 3 mg/kg [30]: 60%
Papp A→B at 12.5 µM [31]: 150 nm/s

Cc1c(F)cc(C(=O)NC2CC2)cc1-c1ccn2c(C3CC3)nnc2c1
IC50 [1]: 0.213 µM

Cc1ccc(C(=O)NC2CC2)cc1-c1ccn2c(C(C)C)nnc2c1
IC50 [1]: 0.042 µM

Cc1c(F)cc(C(=O)NC2CC2)cc1-c1ccn2c(C(C)(C)N)nnc2c1
IC50 [1]: 0.177 µM

Cc1c(F)cc(C(=O)NC2CC2)cc1-c1c(F)cn2c(C(C)C)nnc2c1F
IC50 [1]: 0.467 µM

Cc1c(F)cc(C(=O)NC2CC2)cc1-c1ccn2c(C(C)(C)O)nnc2c1
IC50 [1]: 0.105 µM

Cc1c(F)cc(C(=O)NC2CC2)cc1-c1c(F)cn2c(-c3ccncc3Cl)nnc2c1F
IC50 [1]: > 5 µM

Cc1c(F)cc(C(=O)NC2CC2)cc1-c1ccn2c(C(C)C)nnc2c1
IC50 [1]: 0.115 µM

Cc1ccc(C(=O)NC2CC2)cc1-c1ccn2c(C3CC3)nnc2c1
IC50 [1]: 0.025 µM

CC(C)(C)c1nnc2ccc(Sc3ccc(F)cc3F)cn12
IC50 [1]: 0.143 µM
